Screening results from PubChem.
The list is a sample of the results.
Kir21 block: Kir2.1 (mouse) channel inhibition; P35561; HEK293-Kir2.1, FluxOR thallium flux fluorescence; active compounds read low; B-score at 10 µM; 310,000 tested, 0.85% active; AID 1672;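 active = fluorescence ratio B-score at or below minus 3 SD of library scores, with starting-brightness B-score within 2 SD, cut at about -4.2 in these data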;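 also: channel flux triggered by added potassium and thallium sulfate stimulus; B-score of peak minus minimum fluorescence over baseline after thallium stimulus; more negative B-score means stronger Kir2.1 block with less thallium influx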
KCNK9 inh: inhibitors of human KCNK9 two-pore domain potassium channel; Q9NPC2; 310,000 tested, 1.2% active; AID 488922; B-score at 10 µM; HEK293 KCNK9, FluxOR thallium flux fluorescence; active compounds read low;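 active = ratio B-score over 3 SD below the library mean, with starting fluorescence within 5 SD of its mean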;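 also: negative B-score means less thallium flux so channel inhibition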
KCNQ1 inh: inhibitors of human KCNQ1 potassium channel; P51787; CHO-K1 KCNQ1, FluxOR thallium flux fluorescence; active compounds read high; B-score at 10 µM; 310,000 tested, 1.3% active;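 active = compounds whose thallium flux B-score, printed positive for inhibition, exceeds three library SD while starting fluorescence stays within three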;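 also: channel opened by potassium depolarization with thallium stimulus after 20 min compound exposure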
KCNK3 block: human KCNK3 channel inhibition, primary screen; O14649; CHO-KCNK3 thallium flux, FluxOR fluorescence; active compounds read low; B-score at 10 µM; 340,000 tested, 0.84% active; AID 602410;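 active = B-score under library mean minus 4 SD, starting fluorescence ratio at most library mean plus 5 SD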;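 also: more negative B-score means stronger inhibition of thallium flux through KCNK3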
KCNQ1 act: potentiates or activates the human KCNQ1 potassium channel. CHO-K1 KCNQ1, thallium flux FluxOR fluorescence; active compounds read high. B-score at 10 µM. 310,000 tested, 0.35% active. AID 2648;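 active = fluorescence ratio B-score, a plate-corrected score, at least three library SD, with initial intensity B-score within 5 SD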
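System: Stable KCNQ1 CHO-K1 line | Incubation: 90 min dye loading and 20 min compound exposure, both at room temperature | Measure: Ratio B score | Medium: Assay buffer for compound exposure, DMSO matched across wells | Compound dosing: Single-concentration screen | Probe or stimulus: K+/Tl+ depolarizing stimulus | Measured by: Kinetic FluxOR fluorescence, 10 s baseline plus 110 s post-stimulus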
hERG protect: shields human hERG channel from block by proarrhythmic agents; CHO-hERG, FluxOR thallium flux, dofetilide IC70 present; activation (rescue from dofetilide block), less the hit threshold, % at 10 µM; 310,000 tested, 0.51% active; AID 1511;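 active = activation above the mean of controls blocked by dofetilide plus 5 SD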;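 also: thallium influx through hERG after potassium depolarization seen as dye fluorescence rise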
Target sequence (Q12809 whole entry, looked up): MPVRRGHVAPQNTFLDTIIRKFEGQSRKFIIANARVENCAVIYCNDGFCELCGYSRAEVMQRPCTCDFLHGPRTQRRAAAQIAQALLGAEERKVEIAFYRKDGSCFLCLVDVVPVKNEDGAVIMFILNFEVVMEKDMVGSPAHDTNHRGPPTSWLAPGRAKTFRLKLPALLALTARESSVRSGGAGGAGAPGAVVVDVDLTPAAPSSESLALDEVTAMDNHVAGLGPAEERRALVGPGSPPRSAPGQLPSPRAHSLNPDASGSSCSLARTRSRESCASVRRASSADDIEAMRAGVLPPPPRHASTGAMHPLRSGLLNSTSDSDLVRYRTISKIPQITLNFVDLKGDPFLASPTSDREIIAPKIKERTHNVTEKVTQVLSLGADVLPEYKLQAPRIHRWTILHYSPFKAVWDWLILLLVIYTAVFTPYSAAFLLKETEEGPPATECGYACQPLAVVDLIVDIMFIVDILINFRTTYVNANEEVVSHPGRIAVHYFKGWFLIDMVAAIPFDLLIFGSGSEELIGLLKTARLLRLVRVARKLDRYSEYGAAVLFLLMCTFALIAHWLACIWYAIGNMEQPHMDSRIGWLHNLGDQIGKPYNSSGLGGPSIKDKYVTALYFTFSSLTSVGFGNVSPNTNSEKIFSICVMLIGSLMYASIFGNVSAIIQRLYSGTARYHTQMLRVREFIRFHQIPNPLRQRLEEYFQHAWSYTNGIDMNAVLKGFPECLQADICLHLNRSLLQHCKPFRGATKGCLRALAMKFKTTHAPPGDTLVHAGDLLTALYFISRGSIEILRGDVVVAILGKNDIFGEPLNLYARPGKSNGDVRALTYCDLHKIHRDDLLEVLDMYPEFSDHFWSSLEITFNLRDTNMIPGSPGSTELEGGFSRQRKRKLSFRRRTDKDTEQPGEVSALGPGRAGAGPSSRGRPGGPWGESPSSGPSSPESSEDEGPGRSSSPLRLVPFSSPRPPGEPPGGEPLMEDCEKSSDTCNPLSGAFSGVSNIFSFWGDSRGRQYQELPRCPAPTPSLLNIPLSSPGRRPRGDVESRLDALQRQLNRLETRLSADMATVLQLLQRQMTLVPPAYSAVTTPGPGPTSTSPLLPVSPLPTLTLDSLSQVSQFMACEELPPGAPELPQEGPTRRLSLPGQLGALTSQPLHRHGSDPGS
KCNK9 inh conf: human KCNK9 inhibitor confirmation; shares compounds with KCNK9 inh; inhibition, % at 10 µM; HEK293 KCNK9 cells, FluxOR thallium flux fluorescence; 4,900 tested, 43% active;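 active = thallium signal inhibited by more than 5 SD of the compound-free buffer control wells, on both duplicate plates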
Kir21 sel: selectivity of KCNK9 modulators against mouse Kir2.1. shares compounds with KCNK9 inh. Kir2.1 cells, FluxOR thallium flux fluorescence. inhibition, % at 10 µM. 4,900 tested, 4% active;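 active = thallium signal drop more than 5 SD beyond the mean of the no-compound control wells, seen in both duplicate plates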;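 also: signal is fluorescence rise after thallium addition divided by baseline fluorescence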
KCNK9 uninduced: second counter-screen for KCNK9 modulators: effect in non-induced cells; shares compounds with KCNK9 inh; non-induced KCNK9-HEK293, FluxOR thallium flux; inhibition, % at 10 µM; 4,900 tested, 40% active;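 active = thallium signal drop beyond 5 SD of the untreated control mean, on both duplicate plates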
A number is an active result; i = inactive; nt = no result given.

SMILES | Kir21 block | KCNK9 inh | KCNQ1 inh | KCNK3 block | KCNQ1 act | hERG protect | KCNK9 inh conf | Kir21 sel | KCNK9 uninduced
Cc1cccc2sc(N(CCN(C)C)C(=O)c3cc(Cl)sc3Cl)nc12 | i | i | i | i | i | i | i | i | i
COc1ccccc1/C=N/Nc1cc(C)nc2ccc(C)cc12 | i | i | i | i | i | i | nt | nt | nt
CC(C)CSc1nc(N2CCOCC2)c2c(c1C#N)CC(C)(C)SC2 | nt | nt | nt | i | nt | nt | nt | nt | nt
CSCCC(=O)N1CC[C@@H](N2CCN(c3ccccc3F)CC2)[C@H](O)C1 | i | i | i | i | i | i | nt | nt | nt
Cc1ccc(C)c(S(=O)(=O)Nc2ccc(C(=O)N3CCCCC3)cc2)c1 | i | i | i | i | i | i | nt | nt | nt
CN(C(=O)c1ccc(NC(=O)Cc2ccc([N+](=O)[O-])cc2)cc1)C1CC1 | nt | nt | nt | i | nt | nt | nt | nt | nt
O=C(O)c1ccccc1-c1ccc(/C=C/c2cc(C(F)(F)F)[nH]c(=O)n2)o1 | i | i | i | i | i | i | nt | nt | nt
Cc1ccc(-c2nc(=S)c3c(n2Cc2ccco2)CCCC3)cc1 | nt | nt | nt | i | nt | nt | nt | nt | nt
CC1CC(C)CN(C(=O)C(NS(=O)(=O)c2ccc(Br)s2)c2ccccc2)C1 (stereo not drawn) | i | i | i | i | i | i | nt | nt | nt
CCC(=O)NNc1ncnc2c1cnn2-c1ccccc1 | i | i | i | i | i | i | nt | nt | nt
Cc1sc2nc(SCC(=O)NCCCO)n(-c3ccccc3)c(=O)c2c1C | i | i | i | i | i | i | nt | nt | nt
Cc1ccc(SCCN2CCN(CCc3ccccc3)CCC2=O)cc1 | i | i | i | i | i | i | i | i | i
NC(=O)C1(N2CCCCC2)CCN(C(=S)Nc2ccc(S(N)(=O)=O)cc2)CC1 | i | i | i | i | i | i | nt | nt | nt
Cc1ccc(C2(c3ccccc3)NC(=O)N(CC(=O)NC3(C#N)CCCC3)C2=O)cc1C (stereo not drawn) | nt | nt | nt | i | nt | nt | nt | nt | nt
Cc1cc(-c2nn(-c3ccccc3F)cc2CN2CCN(c3ccccn3)CC2)c(C)s1 | i | i | i | i | i | i | i | i | i
O=C(Cn1c(=O)c2c(ncn2C2CCCC2)n(Cc2ccccc2)c1=O)N1CCc2ccccc21 | i | i | i | i | i | i | i | i | i
O=C(NCc1ccccc1)c1onc(CSc2ccccc2)c1C(=O)NCc1ccccc1 | i | i | i | i | i | i | i | i | i
CC1CCCN(CC(=O)Nc2cc(S(=O)(=O)N3CCOCC3)ccc2N2CCCC2)C1 (stereo not drawn) | nt | nt | nt | i | nt | nt | nt | nt | nt
CCCN1CCN(C(=S)Nc2sc(CC)cc2C(=O)OC)CC1 | i | i | i | i | i | i | i | i | i
O=C(CC(=O)c1ccccc1)Nc1ccc(Cl)cc1 | i | i | i | i | i | i | nt | nt | nt
Cc1ccc(CNC(=O)c2ccc(N3CCC4(CC3)CC(c3ccccc3)=NO4)c([N+](=O)[O-])c2)cc1 | i | i | i | i | i | i | nt | nt | nt
O=C(c1ccc(F)c(S(=O)(=O)N2CCOCC2)c1)N1CCc2ccccc21 | i | i | i | i | i | i | i | i | i
Cc1ccccc1Nc1nnc(SCC2CCCCO2)s1 (stereo not drawn) | i | -8.8 | i | i | i | i | i | i | i
CCc1ccc2[nH]c(O)c(N=NC3=NC(=O)CS3)c2c1 | i | i | i | i | i | i | nt | nt | nt
O=S(=O)(c1ccccc1)c1nc(-c2cccs2)oc1NCCCn1ccnc1 | i | i | i | i | i | i | nt | nt | nt
